# STEP block: STEP (human) phosphatase inhibition; P54829; recombinant STEP, OMFP fluorogenic substrate, fluorescence; inhibition, % at 20 µM; 360,000 compounds, 0.25% hits;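 active = inhibition at 20 µM, scaled per plate between control wells, above about 37%, limit read from the data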
# Target sequence (P54829 whole entry, looked up): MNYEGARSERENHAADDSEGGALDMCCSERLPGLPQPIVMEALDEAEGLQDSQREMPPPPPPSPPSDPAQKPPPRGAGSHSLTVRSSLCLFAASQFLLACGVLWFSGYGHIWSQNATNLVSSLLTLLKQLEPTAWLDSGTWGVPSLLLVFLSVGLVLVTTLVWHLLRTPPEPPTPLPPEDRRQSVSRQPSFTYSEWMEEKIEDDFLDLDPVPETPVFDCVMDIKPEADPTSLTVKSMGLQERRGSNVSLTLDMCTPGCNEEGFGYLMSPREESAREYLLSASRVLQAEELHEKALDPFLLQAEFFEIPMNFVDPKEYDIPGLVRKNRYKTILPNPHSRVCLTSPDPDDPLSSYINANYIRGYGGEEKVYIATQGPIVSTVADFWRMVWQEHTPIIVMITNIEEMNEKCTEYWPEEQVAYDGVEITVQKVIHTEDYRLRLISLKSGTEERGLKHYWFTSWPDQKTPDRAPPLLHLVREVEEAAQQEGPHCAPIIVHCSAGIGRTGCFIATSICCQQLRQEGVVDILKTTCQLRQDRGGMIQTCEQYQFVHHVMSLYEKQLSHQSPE
#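 System: STEP phosphatase, cell-free reaction; Buffer or medium: Bis-Tris pH 6.0 buffer with DTT, detergent; Incubation: 20 min at room temperature, dark; Measured by: fluorescence, 480/540 nm.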
# DNMT1 block: DNMT1 (human) enzyme inhibition. P26358. DNMT1 molecular beacon, Hinp1I cleavage, fluorescence. inhibition (reported as % activation of signal), % at 10 µM. 360,000 compounds, 0.83% hits; in the data active = inhibition above about 50%
# Scp1 inh: blocks human Scp-1 phosphatase activity; inhibition, % at 20 µM; Recombinant Scp1, phosphopeptide, malachite green phosphate absorbance; 340,000 compounds, 0.88% hits;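 active = inhibition above about 50% at 20 µM, limit read from the data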
#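 assay system = SCP-1 phosphatase catalytic domain, residues 76-261 | buffer or medium = 50 mM Tris acetate pH 5.5, 0.005% Tween-20, 10 mM MgCl2 | incubation = enzyme reaction 45 min at room temperature, colour 5 min, stabilisation 30 min | signal = Phosphate-binding colour reagent, absorbance read at 630 nm | measure = % inhibition at 20 µM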
# LMPTP block: blocks human LMPTP phosphatase | P24666 | recombinant LMPTP-A, OMFP fluorogenic substrate, fluorescence intensity | inhibition, % at 20 µM | 360,000 compounds, 0.22% hits;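 active = compounds that cut the enzyme signal by at least half of the control window in the single-dose screen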
#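 Test system – LMPTP-A enzyme · Amount – LMPTP-A at 0.625 nM final in the reaction · Buffer or medium – Bis-Tris pH 6.0, DTT, detergent · Reagent – OMFP 400 µM · Doses – single 20 µM dose · Schedule – reaction 50 min, room temperature, dark · Detection – fluorescence intensity of OMFP turnover product · Evaluation – percent inhibition versus substrate-only and uninhibited controls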
# SUMO1 PPI mod: alters human SUMO1 binding to SIM partners | inhibition, % at 20 µM | P63165 | SUMO1 binding to a labelled peptide, TR-FRET, 1 h | 360,000 compounds, 0.33% hits | AID 602429; in the data active = inhibition above about 37%
# Target sequence (P63165 whole entry, looked up): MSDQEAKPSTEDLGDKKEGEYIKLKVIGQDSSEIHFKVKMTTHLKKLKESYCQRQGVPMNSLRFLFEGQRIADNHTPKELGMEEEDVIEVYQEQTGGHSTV
# GRK2 aptamer HTS: blocks RNA aptamer binding to human GRK2; 330,000 compounds, 0.59% hits; bead flow cytometry, FAM-aptamer displacement from GRK2; P25098; inhibition of aptamer binding, % at 10 µM;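 active = inhibition of aptamer binding above 40%, roughly 3 SD of noise, on plates passing a quality check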;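 also: median bead fluorescence of bound FAM aptamer so fluorescent compounds give negative values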
# Scp1 confirm: confirmation of human Scp-1 phosphatase inhibitors; shares compounds with Scp1 inh; recombinant SCP-1 catalytic domain, phosphate release, malachite green absorbance; inhibition, % at 20 µM; 2,500 compounds, 61% hits; AID 540281
# Scp-1 MG ctr: colorimetric interference in Scp-1 counter-screen | 2,500 tested, under 10 active | shares compounds with Scp1 inh | AID 540313 | Colorimetric interference counterscreen, malachite green absorbance 630 nm | apparent inhibition (interference), % at 20 µM;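 also: compounds added after enzyme reaction finished so only phosphate colour detection is probed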
# Scp-1 Tm shift: binds human Scp-1, shifting its melting temperature; shares compounds with Scp1 inh; 1,500 compounds, 25% hits; thermal shift relative to vanadate control, % at 40 µM; AID 540329; Recombinant SCP1, Sypro Orange thermal shift Tm;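 active = substances whose mean melting-temperature shift, as a percentage of the reference inhibitor's shift, reaches about 5.3%, limit read from the data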
# DNMT1 interf DR: counter-screen for DNMT1 inhibitors: spectral interference, dose response. molecular beacon fluorescence. 200 tested, under 10 active. IC50, µM. shares compounds with DNMT1 block; call rule not given here
# DNMT1 confirm: confirmation of human DNMT1 inhibitors. shares compounds with DNMT1 block. DNMT1 molecular beacon HinP1I cleavage, fluorescence. inhibition, % at 10 µM. 2,300 compounds, 8% hits. AID 602385;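 active = average inhibition of at least 30% in the single-concentration confirmation test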
# Beacon interf: shows spectral interference in the DNMT1 beacon assay. activation (fluorescence interference), % at 10 µM. 2,300 compounds, 1% hits. AID 602387. DNMT1 molecular beacon spectral interference counterscreen, fluorescence 485/520. shares compounds with DNMT1 block;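 active = activation of at least 30% at 10 µM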;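 also: DNMT1 catalytic domain with a HinP1I cleavage step and a FAM/dabcyl DNA beacon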
# A number is an active result; - = inactive; . = no result given. Sampled rows, rich in hits. Any-hit rate of the full collection: about 2.2%.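 The calls were made as follows, unless noted: active = inhibition of at least 30% at 20 µM; inactive = the rest.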
SMILES,STEP block,DNMT1 block,Scp1 inh,LMPTP block,SUMO1 PPI mod,GRK2 aptamer HTS,Scp1 confirm,Scp-1 MG ctr,Scp-1 Tm shift,DNMT1 confirm,Beacon interf,others
CC1(C)CC(=O)/C(=C(\O)c2ccccc2)C(=NCCO)C1,-,-,-,-,-,-,.,.,.,.,.,
O=C(COC(=O)c1c2c(nc3ccccc13)/C(=C/c1cccc([N+](=O)[O-])c1)CCC2)NC1CCS(=O)(=O)C1 (stereo not drawn),-,-,-,-,-,-,.,.,.,.,.,
Cc1ccc(OCC(=O)Nc2nnc(S(=O)(=O)N3CCCCC3)s2)cc1,-,89,71,-,43,-,57,-,5.7,-,-,
Nc1cc2c3ccccc3ccc2c2ccccc12,-,91,-,-,-,.,.,.,.,-,-,
O=C1CC(N2CCN(c3ccc(Cl)cc3)CC2)C(=O)N1c1ccccc1 (stereo not drawn),-,-,-,-,-,-,.,.,.,.,.,
COc1ccc(Cl)c2sc(N(CCN(C)C)C(=O)C3=COCCO3)nc12,-,-,90.6,-,-,.,-,-,.,.,.,
CN(CC(=O)Nc1ccc(N2CCOCC2)cc1)CC(=O)Nc1ccc([N+](=O)[O-])cc1Br,-,-,-,-,-,-,.,.,.,.,.,
O=S(=O)(Cc1ccco1)Cc1nc(-c2ccc(Cl)cc2)cs1,-,-,-,-,-,-,.,.,.,.,.,
Cc1ccc(S(=O)(=O)N2C3CCCCC3O[C@H]2CC(=O)OCc2ccccc2)cc1 (stereo partly drawn),.,.,.,-,-,.,.,.,.,.,.,
CCN1C(=O)/C(=C/c2cn(-c3ccccc3)nc2-c2cccnc2)SC1=S,-,61,-,-,-,.,.,.,.,-,-,
CCCCNC(=O)C1(C)CCN1C(=O)c1cc(C)n(C(C)(C)C)n1 (stereo not drawn),-,-,.,-,-,.,.,.,.,.,.,
COc1ccccc1N(CC(=O)Nc1ccc2c(c1)OCO2)S(=O)(=O)c1ccccc1,-,-,99,-,-,-,-,-,.,.,.,
C[C@H](NC(=O)c1ccco1)C(=O)Nc1nc(-c2ccccn2)cs1,-,77,-,-,-,.,.,.,.,-,-,
Cc1nn(-c2ccc(F)cc2)c(Cl)c1/C=N/NC(=O)c1cccc(S(=O)(=O)N2CCCC2)c1,-,75,50,-,-,-,35,-,-,-,-,
O=C(CSc1nnc(COc2ccccc2Cl)o1)NC(=O)NCc1ccco1,-,72,76,-,-,-,44,-,-,-,-,
CC(=O)NN1C(=O)/C(=C\c2ccc(C)cc2)SC1=S,-,-,-,-,-,-,.,.,.,.,.,
CC(=O)OCC1=C(C(=O)O)N2C(=O)C(NC(=O)c3ccc(COc4cccc(Cl)c4Cl)o3)C2SC1 (stereo not drawn),-,88,53,-,-,-,66,-,-,41,-,DNMT1 interf DR=-
CCCCCC(=O)N=Nc1c(O)[nH]c2ccc([N+](=O)[O-])cc12,-,-,-,-,-,-,.,.,.,.,.,
COc1cc(OCc2ccccc2)c(CC(=O)O)c([N+](=O)[O-])c1,-,-,.,-,-,.,.,.,.,.,.,
Cc1ccc(Cc2c(-c3ccc(Cl)cc3)nc3c(C)cc(Br)cn23)cc1,-,-,.,-,-,.,.,.,.,.,.,
Cc1csc2ncc(C(=O)Nc3cccc(C(F)(F)F)c3)c(=O)n12,-,68,-,-,-,-,.,.,.,-,-,
Cc1cccc(C(=O)N[C@H](C(=O)OCc2cc(=O)n3c(n2)sc2ccccc23)C(C)C)c1,-,98,72,-,-,-,50,-,-,-,-,
COc1ccc(C(=O)Oc2ccc(/C=N/NC(=O)Cc3ccc([N+](=O)[O-])cc3)cc2)cc1,-,53,91,-,-,85,-,-,.,-,-,
Nc1nc(SCc2ccc(Cl)cc2Cl)nc2nc3c(cc12)CCCC3,-,90,97,-,-,-,76,-,-,-,-,
N/C(=N\OC(=O)c1ccccc1)c1ccn[nH]1,-,-,-,-,-,-,.,.,.,.,.,
SMILES,STEP block,DNMT1 block,Scp1 inh,LMPTP block,SUMO1 PPI mod,GRK2 aptamer HTS,Scp1 confirm,Scp-1 MG ctr,Scp-1 Tm shift,DNMT1 confirm,Beacon interf,others
CCN(C(=O)COC(=O)c1cc(-c2ccc3cc(OC)ccc3c2)nc2ccccc12)C1CCS(=O)(=O)C1 (stereo not drawn),.,.,.,.,.,-,.,.,.,.,.,
CCCOc1ccc(/C=c2\sc3nc(-c4ccco4)nn3c2=O)cc1OCC,-,73,84,-,-,-,-,-,.,-,-,
CCOc1ccc(NC(=S)NC(=O)/C=C/c2ccc(OC)c(OC)c2)c([N+](=O)[O-])c1,-,-,-,-,-,-,.,.,.,.,.,
Cn1cccc1CC(=O)N/N=C/C=C/c1ccco1,-,96,69,-,-,-,40,-,-,-,-,
CSc1nc(SCCO)c2sc3nc(-c4ccco4)c4c(c3c2n1)CC(C)(C)OC4,-,98,79,-,60,.,43,-,7.4,-,-,
CCn1nnc(NC(=O)CSc2ccc(Cl)cc2)n1,-,66,51,-,-,-,72,-,-,-,-,
Cc1cccc(C(=O)NNC(=O)c2ccccc2C)c1,-,-,-,-,-,-,.,.,.,.,.,
O=C(N/N=C/c1ccc(F)cc1)c1c(O)c2ccccc2[nH]c1=O,-,54,-,-,-,-,.,.,.,-,-,
NS(=O)(=O)c1ccc(CNC(=O)/C=C/c2ccco2)cc1,-,90,84,-,-,-,70,-,-,-,-,
CCCc1nc2c3ccccc3ccn2c1Cc1ccccc1,-,-,.,-,-,.,.,.,.,.,.,
Cc1c(CC(=O)O)c(=O)oc2c(C)c(OCc3c(F)cccc3Cl)ccc12,-,-,-,-,-,-,.,.,.,.,.,
NC(=O)CC(NC(=O)Cc1ccc(Br)cc1)c1ccc(NCCc2ccc(F)cc2)c([N+](=O)[O-])c1 (stereo not drawn),-,53,-,-,-,-,.,.,.,-,-,
COCCNC(=O)C1CCCN(C(=O)COc2ccc(C(C)(C)C)cc2)CC1 (stereo not drawn),-,-,.,-,-,.,.,.,.,.,.,
